Measured values reported in the array DNA melting data of Ke et al. (doi:10.1101/2024.01.08.574731).

Tests used:
[1] = melting temperature; fluorescence melt of hairpins on a sequencing array, two-state fit, raised by 9.35 °C to match UV melts; settings: sodium 0.088 M
Method in brief: (§1)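 Library hairpins on a sequenced MiSeq flow cell carried annealed Cy3 and quencher oligos, and their Cy3 fluorescence was imaged in 50 mM Na-HEPES pH 8.0 with 25 mM NaCl, in 2.5 °C steps up to 60 °C. Signals were normalised to Cy3 before quenching and to control constructs. Melting temperature and folding enthalpy were obtained from bootstrapped two-state fits, combined by inverse-variance weighting across four replicates, and the fitted temperatures were then raised by 9.35 °C to match UV melts.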

[2] = folding enthalpy; higher = less favourable; fluorescence melt of hairpins on a sequencing array, two-state fit; settings: sodium 0.088 M
Method in brief: as §1

Sequence	Tm [1]	folding enthalpy [2]
GTACGGGGAAACCCACAC ((..(((....)))..))	30.4 °C	-16.3 kcal/mol
GTACGGGGAAACTCGTAC (((((.(....).)))))	50.7 °C	-35.4 kcal/mol
GTACGTCGAAAGACCTAC (((.(((....))).)))	34.3 °C	-13.6 kcal/mol
GTACGTCGAAAGACTTAC (((.(((....))).)))	39.3 °C	-25.7 kcal/mol
GTACGTGCGAAAGCATAC (((..(((....))))))	26.4 °C	-10.3 kcal/mol
GTACGTGGAAACACGCAC ((.((((....)))).))	47.3 °C	-17.2 kcal/mol
GTACTAGGAAACTAGCAC ((.((((....)))).))	32.2 °C	-22.1 kcal/mol
GTACTCGAAAGAGAGTAC ((((((....)))..)))	46.8 °C	-29.4 kcal/mol
GTACTCGAAAGAGATAC ((((((....))).)))	34.5 °C	-18 kcal/mol
GTACTCGAAAGAGGCTAC ((((((....)))..)))	37.4 °C	-14.3 kcal/mol
GTACTCGAAAGAGGTAC ((((((....))).)))	42.7 °C	-21.1 kcal/mol
GTACTCGAAAGAGTAC ((((((....))))))	61 °C	-36.2 kcal/mol
GTACTCGAAAGAGTCTAC ((((((....)))..)))	35.5 °C	-14.6 kcal/mol
GTACTCGGAAACGAGTGC (.(((((....))))).)	54.5 °C	-41 kcal/mol
GTACTGCGAAAGCACTAC (((.(((....))).)))	28.8 °C	-14.8 kcal/mol
GTACTGGGAAACCAGCAC ((.((((....)))).))	42.3 °C	-20.4 kcal/mol
GTACTTCCGAAAGGATAC (((..(((....))))))	24.9 °C	-10.3 kcal/mol
GTACTTGGAAACAAGTAC (((((((....)))))))	56 °C	-33.5 kcal/mol
GTAGAACGAAAGTTATAC (((.(((....))).)))	44.1 °C	-33.9 kcal/mol
GTAGACACGAAAGTGTAC (((..(((....))))))	32 °C	-10.5 kcal/mol
GTAGACGAAAGTCCATAC ((((((....)))..)))	26 °C	-10.2 kcal/mol
GTAGACGAAAGTCTATAC ((((((....)))..)))	42.6 °C	-12.2 kcal/mol
GTAGACGAAAGTCTTTAC ((((((....)))..)))	29.3 °C	-10.4 kcal/mol

Sequence	Tm [1]	folding enthalpy [2]
GTAGACGGAAACGCCTAC ((((.((....)).))))	45.3 °C	-32.3 kcal/mol
GTAGACGGAAACGTTTAC (((.(((....))).)))	41.5 °C	-33.2 kcal/mol
GTAGAGAAATCTAC (((((....)))))	35.5 °C	-12.6 kcal/mol
GTAGAGACGAAAGTCTAC (((..(((....))))))	36 °C	-11.7 kcal/mol
GTAGAGCGAAAGCTTTAC (((.(((....))).)))	47.5 °C	-24.4 kcal/mol
GTAGAGGGAAACCTTTAC (((.(((....))).)))	31 °C	-28.7 kcal/mol
GTAGAGGGAAACTTCTAC (((((.(....).)))))	35 °C	-21.5 kcal/mol
GTAGATCGAAAGATGTAC (((.(((....))).)))	42.6 °C	-31.6 kcal/mol
GTAGCAGCGAAAGCTTAC (((..(((....))))))	26.8 °C	-10.3 kcal/mol
GTAGCAGGAAACTACTAC ((((.((....)).))))	35 °C	-24.4 kcal/mol
GTAGCAGGAAACTGTTAC (((.(((....))).)))	40.5 °C	-30.4 kcal/mol
GTAGCCGAAAGGCACTAC ((((((....)))..)))	48.5 °C	-12.5 kcal/mol
GTAGCCGAAAGGCCTAC ((((((....))).)))	45 °C	-12.5 kcal/mol
GTAGCCGAAAGGCGTTAC ((((((....)))..)))	38.9 °C	-8 kcal/mol
GTAGCCGGAAACGGTTAC (((.(((....))).)))	51.3 °C	-37.7 kcal/mol
GTAGCGACGAAAGTCTAC (((..(((....))))))	26.9 °C	-13.2 kcal/mol
GTAGCGGGAAACCGCCAC ((.((((....)))).))	38.7 °C	-11.7 kcal/mol
GTAGCGGGAAACTGCTGC (.(((.(....).))).)	44.2 °C	-22.6 kcal/mol
GTAGCTGCGAAAGCATAC (((..(((....))))))	31.3 °C	-10.1 kcal/mol
GTAGCTGGAAACAGCCAC ((.((((....)))).))	37.7 °C	-14.3 kcal/mol
GTAGGAGAAATCCTAC ((((((....))))))	47.3 °C	-26.7 kcal/mol
GTAGGAGGAAACTCCTGC (.(((((....))))).)	46.8 °C	-22.3 kcal/mol
GTAGGAGGAAACTTCTAC ((((.((....)).))))	37.4 °C	-27 kcal/mol

Sequence	Tm [1]	folding enthalpy [2]
GTAGGCCCGAAAGGGTAC (((..(((....))))))	32.9 °C	-11.1 kcal/mol
GTAGGCCGAAAGGCATAC (((.(((....))).)))	61.9 °C	-33.2 kcal/mol
GTAGGCGAAAGCCAATAC ((((((....)))..)))	33.6 °C	-9.29 kcal/mol
GTAGGCGAAAGCCATTAC ((((((....)))..)))	23 °C	-7.44 kcal/mol
GTAGGCGAAAGCCGGTAC ((((((....)))..)))	42.2 °C	-10.7 kcal/mol
GTAGGCGCGAAAGCGTAC (((..(((....))))))	34.9 °C	-9.85 kcal/mol
GTAGGCGGAAACGTCTGC (.((.((....)).)).)	41.6 °C	-23 kcal/mol
GTAGGGAAACCTAC (((((....)))))	46.2 °C	-25 kcal/mol
GTAGGGCGAAAGCCGTAC (((.(((....))).)))	56.8 °C	-23.6 kcal/mol
GTAGGGCGAAAGCCTTAC (((.(((....))).)))	50.4 °C	-20.2 kcal/mol
GTAGGGGCGAAAGCCTAC (((..(((....))))))	37.9 °C	-10.8 kcal/mol
GTAGGGGGAAACCTCTAC ((((.((....)).))))	44.6 °C	-33 kcal/mol
GTAGGGGGAAACCTCTGC (.((.((....)).)).)	31.9 °C	-16.8 kcal/mol
GTAGGGTCGAAAGACTAC (((..(((....))))))	32.5 °C	-12.2 kcal/mol
GTAGGTCGAAAGACATAC (((.(((....))).)))	51.9 °C	-29.7 kcal/mol
GTAGGTGAAAACCTAC ((((((....))))))	56.4 °C	-30.9 kcal/mol
GTAGGTGGAAACACCTGC (.(((((....))))).)	53.4 °C	-18.5 kcal/mol
GTAGGTGGAAACATCTAC ((((.((....)).))))	42.4 °C	-31.3 kcal/mol
GTAGGTGGAAACGCCTAC (((((.(....).)))))	51.9 °C	-32.8 kcal/mol
GTAGTACGAAAGTAGTAC (((.(((....))).)))	47.3 °C	-33.5 kcal/mol
GTAGTACGAAAGTATAC (((.(((....))))))	32 °C	-17.1 kcal/mol
GTAGTAGGAAACTACTAC (((((((....)))))))	53.3 °C	-41.9 kcal/mol
GTAGTAGGAAACTGCTAC ((((.((....)).))))	44.7 °C	-30.5 kcal/mol

Sequence	Tm [1]	folding enthalpy [2]
GTAGTATCGAAAGATTAC (((..(((....))))))	26.1 °C	-12.9 kcal/mol
GTAGTCCGAAAGGAGTAC (((.(((....))).)))	54.1 °C	-43.5 kcal/mol
GTAGTCGAAAGACGGTAC ((((((....)))..)))	39.2 °C	-11.8 kcal/mol
GTAGTCGAAAGACTAC ((((((....))))))	64.1 °C	-31.9 kcal/mol
GTAGTCGAAAGACTCTAC ((((((....)))..)))	36.2 °C	-12.8 kcal/mol
GTAGTCGGAAACGACTAC (((((((....)))))))	64.8 °C	-41.2 kcal/mol
GTAGTGGCGAAAGCCTAC (((..(((....))))))	35.4 °C	-11.6 kcal/mol
GTAGTGGGAAACCACCAC ((.((((....)))).))	33.5 °C	-16.3 kcal/mol
GTAGTGGGAAACTACTGC (.(((.(....).))).)	46 °C	-28.8 kcal/mol
GTAGTTGGAAACAACTAC (((((((....)))))))	56.1 °C	-43.5 kcal/mol
GTAGTTGGAAACAGCTAC ((((.((....)).))))	42.9 °C	-29.4 kcal/mol
GTATAACCGAAAGGTTAC (((..(((....))))))	31.8 °C	-11.4 kcal/mol
GTATAACGAAAGTTCTAC (((.(((....))).)))	31.1 °C	-20 kcal/mol
GTATAAGGAAACTTATGC (.(((((....))))).)	31.6 °C	-18.5 kcal/mol
GTATACGAAAGTAGATAC ((((((....)))..)))	24.9 °C	-10.1 kcal/mol
GTATACGAAAGTATCTAC ((((((....)))..)))	32.5 °C	-18.6 kcal/mol
GTATACGAAAGTATGTAC ((((((....)))..)))	30.6 °C	-12.4 kcal/mol
GTATCACGAAAGTGTTAC (((.(((....))).)))	42.3 °C	-25.8 kcal/mol
GTATCAGGAAACTGATAC (((((((....)))))))	54.6 °C	-39.3 kcal/mol
GTATCCCGAAAGGGTAC (((.(((....))))))	49 °C	-17.9 kcal/mol
GTATCCGAAAGGAATAC ((((((....))).)))	40.4 °C	-23.2 kcal/mol
GTATCCGAAAGGAGATAC ((((((....)))..)))	34.3 °C	-15.2 kcal/mol
